Data as given in ChEMBL document CHEMBL3817734, “Structure-activity relationships of vanillic acid ester analogs in inhibitory effect of antigen-mediated degranulation in rat basophilic leukemia RBL-2H3 cells” (Bioorg Med Chem Lett, 2016).
Each block holds one compound with its values, some of them ahead of it. Calls of active or inactive are those of the source. The rule behind the calls is not given here.

Key:
RBL-2H3 [1] = test: Anti-allergic activity in RBL2H3 cells assessed as inhibition of anti-DNP-IgE-induced degranulation incubated for 20 mins followed by DNP-labeled human serum albumin addition measured after 1 hr by beta-hexosaminidase release assay; type: functional, cell-based; conditions: Rattus norvegicus
How it was run: (§1)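 DNP-IgE-sensitized RBL-2H3 cells were pretreated with test samples for 20 min, with 75 μM oxatomide as positive control, then stimulated with DNP-HSA for 1 h. Degranulation was read as β-hexosaminidase release. Compounds were dissolved in culture medium containing cyclodextrin (CD). Data are the mean of three independent cultures ± SD, compared with control by Dunnett's test.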

[2] = Drug metabolism in RBL2H3 cells assessed as vanillin and vanillic acid formation; type: ADME, cell-based; conditions: rat, rbl-2h3
RBL-2H3 [3] = test: Anti-allergic activity in RBL2H3 cells assessed as inhibition of anti-DNP-IgE-induced degranulation at 30 to 300 uM incubated for 20 mins followed by DNP-labeled human serum albumin addition measured after 1 hr by beta-hexosaminidase release assay; type: functional, cell-based; conditions: Rattus norvegicus; how it was run: as §1
[4] = Drug level in RBL2H3 cells treated with ferulic acid; type: ADME, cell-based; conditions: rat, rbl-2h3
RBL-2H3 [5] = test: Anti-allergic activity in RBL2H3 cells assessed as inhibition of anti-DNP-IgE-induced degranulation at 100 to 1000 uM incubated for 20 mins followed by DNP-labeled human serum albumin addition measured after 1 hr by beta-hexosaminidase release assay; type: functional, cell-based; conditions: Rattus norvegicus; how it was run: as §1
[6] = Drug metabolism in RBL2H3 cells assessed as esterase-mediated vanillic acid formation; type: ADME, cell-based; conditions: rat, rbl-2h3
[7] = Drug metabolism in RBL2H3 cells assessed as esterase-mediated butanol formation; type: ADME, cell-based; conditions: rat, rbl-2h3
[8] = Solubility of compound in water; type: physicochemical; conditions: buffer
[9] = Cytotoxicity in RBL2H3 cells; type: cell-based; conditions: rat, rbl-2h3
[10] = Increase in anti-DNP-IgE-induced degranulation in RBL2H3 cells incubated for 20 mins followed by DNP-labeled human serum albumin addition measured after 1 hr by beta-hexosaminidase release assay; type: cell-based; conditions: rat, rbl-2h3, 1 h; how it was run: as §1
RBL-2H3 [11] = test: Anti-allergic activity in RBL2H3 cells assessed as inhibition of anti-DNP-IgE-induced degranulation at 1000 uM incubated for 20 mins followed by DNP-labeled human serum albumin addition measured after 1 hr by beta-hexosaminidase release assay; type: functional, cell-based; conditions: Rattus norvegicus; how it was run: as §1
[12] = Drug level in RBL2H3 cells treated with butyl vanillate assessed as esterase-mediated compound formation; type: ADME, cell-based; conditions: rat, rbl-2h3

- Drug metabolism [2]: metabolite_detected
Structure (SMILES): COc1cc(/C=C/C(=O)O)ccc1O [FERULATE]
- inhibition (RBL-2H3 [1]): Active

Structure (SMILES): CCCCOC(=O)c1cccc(O)c1
- inhibition (RBL-2H3 [3]): Active

Structure (SMILES): CCOC(=O)CCc1ccc(O)c(OC)c1
- inhibition (RBL-2H3 [3]): inactive

- Drug metabolism [4]: metabolite_detected
Structure (SMILES): COc1cc(C=O)ccc1O [VANILLIN]
- inhibition (RBL-2H3 [5]): inactive

- Drug metabolism [6]: metabolite_detected
- IC50 (RBL-2H3 [1]): 198 µM
- Drug metabolism [7]: metabolite_detected
- solubility [8]: soluble
Structure (SMILES): CCCCOC(=O)c1ccc(O)c(OC)c1
- Activity [9]: Non-toxic

Structure (SMILES): CCCOC(=O)Cc1ccc(O)c(OC)c1
- inhibition (RBL-2H3 [3]): inactive

- IC50 (RBL-2H3 [1]): 415 µM
Structure (SMILES): COc1cc(C(=O)OC(C)C)ccc1O

Structure (SMILES): CCCCOC(=O)c1cccc(OC)c1
- inhibition (RBL-2H3 [3]): inactive

Structure (SMILES): CCCCCCCCOC(=O)c1ccc(O)c(OC)c1
- Activity [10]: Toxic
- Activity [9]: Toxic

- IC50 (RBL-2H3 [1]): 640 µM
Structure (SMILES): COC(=O)c1ccc(O)c(OC)c1 [METHYL VANILLATE]
- inhibition (RBL-2H3 [11]): Active

Structure (SMILES): CCCCOC(=O)c1ccc(OC)c(O)c1
- inhibition (RBL-2H3 [3]): Active

Structure (SMILES): CCCCOC(=O)c1ccc(O)cc1
- inhibition (RBL-2H3 [3]): Active

Structure (SMILES): CCCCOC(=O)c1ccc(OC)cc1
- inhibition (RBL-2H3 [3]): inactive

- IC50 (RBL-2H3 [1]): 294 µM
Structure (SMILES): CCCOC(=O)c1ccc(O)c(OC)c1

Structure (SMILES): CCCCOC(=O)c1ccccc1
- inhibition (RBL-2H3 [3]): inactive

- Drug metabolism [4]: metabolite_detected
- Drug metabolism [12]: metabolite_detected
Structure (SMILES): COc1cc(C(=O)O)ccc1O [VANILLIC ACID]
- inhibition (RBL-2H3 [5]): inactive
